Experimental data taken from the RNAGym collection of RNA variant scans (doi:10.1126/science.aae0568).
Variants at the floor of the assay were thinned out.

B1: tRNA (parent)
chain: GUUCCGUUGGCGUAAUGGUAACGCGUCUCCCUCCUAAGGAGAAGACUGCGGGUUCGAGUCCCGUACGGAACG

Variants of: B1
Experiment: yeast fitness relative to wild type (ratio to wild type); higher = fitter; tRNA-Arg(CCU), competitive growth, 37 C, YPD
How it was run: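 For this measurement, the tRNA-Arg(CCU) gene was varied by chemical synthesis at a 3% per-site mutation rate across 69 sites, and each variant was placed at the native genomic locus in Saccharomyces cerevisiae. The pooled strains went through a 24-hour competition in YPD at 37°C in six parallel replicates, with amplicons from start and end populations read by 100-nucleotide paired-end sequencing. Darwinian fitness relative to wild type followed from the change in each genotype's frequency. Genotypes needed ≥ 100 starting reads, and estimates < 0.5 were set to 0.5.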

| Variant | yeast fitness |
| --- | --- |
| C31U G48A A69C | 0.772 |
| A20U C24U A42U C46A C55U C61G | 0.518 |
| A21G C49U U59G | 0.619 |
| A14G C34G A43C G58U A65U | ≤ 0.5 |
| C30U A45C A65U | ≤ 0.5 |
| U28A C31U U32A G52A A57U C60U A65G G68A | ≤ 0.5 |
| U26C A43C | 0.952 |
| U8G U26A C66U G67C | 0.847 |
| C60A G67C | 0.654 |
| C11U U26G U35C G63A A70G | ≤ 0.5 |
| C5G U7C G51C | 0.564 |
| C24U A37U | 0.652 |
| G9A A69G | 0.953 |
| C24G C31G | 0.773 |
| C5A G9A G41A U64A | ≤ 0.5 |
| A15U C33G C49A C60G | ≤ 0.5 |
| C24U U53A | 0.626 |
| C5U A21U C30G G56A C66A | ≤ 0.5 |
| C27U C33A A37U A57G | ≤ 0.5 |
| A21C C61U A70U | 0.623 |
| G6A C24A G38A G39C | ≤ 0.5 |
| C11A G12A G25A | 0.604 |
| G10C C11A C31U A36U G56C A57U | 0.606 |
| U7G U32A U35C C61G | ≤ 0.5 |

| Variant | yeast fitness |
| --- | --- |
| C5G G12C C33U G68C | 0.612 |
| C4G C24U C33G A65U C66U A69C | 0.584 |
| C31G A43U C46G C66U A70U | ≤ 0.5 |
| G23A A40G A45C | ≤ 0.5 |
| C31G A37U G39C A42C | ≤ 0.5 |
| C4A G10A G50A | ≤ 0.5 |
| C30A C60A | 0.619 |
| G23C U59C | 0.583 |
| C4U U26G | 0.912 |
| U3C C61U G67A | 0.567 |
| C24G C49G G50C | ≤ 0.5 |
| G9A A42U U59A G67C | ≤ 0.5 |
| G23A U54A G67A | ≤ 0.5 |
| U8A U26C G38A | ≤ 0.5 |
| U19G A37G A65U A69U | ≤ 0.5 |
| C11G C24G C27A U28C C66U | ≤ 0.5 |
| A15U G23A C60G | ≤ 0.5 |
| U8A A14G C46U G50C C55U A57U C62G A70U | ≤ 0.5 |
| A15G C34G C46U | ≤ 0.5 |
| C5U U7A U35A A36U A45U C60G | ≤ 0.5 |
| C4A G9A G18C C22A A69C | ≤ 0.5 |
| U35A A37G A43C U54C | ≤ 0.5 |
| C22G U35C | 0.8 |
| U16C A37G A42C A69U | ≤ 0.5 |

| Variant | yeast fitness |
| --- | --- |
| C22U A40C A70U | 0.545 |
| U3C A20C A45C C49U | ≤ 0.5 |
| U3A C24G A69C | ≤ 0.5 |
| A42G A65C A69C A70G | 0.577 |
| C29U G39U | 1.07 |
| C4G A40U A42C A57C | ≤ 0.5 |
| A15U G38C G39A A43C A57U | ≤ 0.5 |
| C4A A14G G17A C60G | ≤ 0.5 |
| C22G A37G A45C G51U | ≤ 0.5 |
| A45C G67C | 0.639 |
| C5U G18C C49U U54G | ≤ 0.5 |
| C61G C62U | 0.613 |
| C30G G41C G68A | ≤ 0.5 |
| G63A A69C | 0.941 |
| C11U A20U | 0.75 |
| U2A G44A C66U | 0.588 |
| G18A U19G C60U A69C | ≤ 0.5 |
| C4G A45G A57U C66U | 0.512 |
| C22A C24G A65U A69C | ≤ 0.5 |
| C4G G12U A14C C49U | ≤ 0.5 |
| C29A G56C A57U | 0.583 |
| U8A G10C C11U C24U A42C U47C G68C | ≤ 0.5 |
| U2A A21C C29U | ≤ 0.5 |
| G12C C22U U54C | 0.683 |

| Variant | yeast fitness |
| --- | --- |
| C4A U32G A45G A69U | ≤ 0.5 |
| C11U A21G C29G C61G | ≤ 0.5 |
| C29G C30U U47C | ≤ 0.5 |
| G25C U53A A57U A65U | ≤ 0.5 |
| C22G C27G C31G C49A G52A | ≤ 0.5 |
| C11U C55U | 0.8 |
| G6A A36C | 0.53 |
| U2C C24G C29U A69C | ≤ 0.5 |
| U2G C46A G63C | 0.56 |
| U19C C33G A57G C61G | ≤ 0.5 |
| C30U U32A A36U A37U C62U | ≤ 0.5 |
| C62G G67C | 0.614 |
| A37U C55U C61G A65U | ≤ 0.5 |
| U3C C5G G51C | ≤ 0.5 |
| C5G A21G G51A | 0.617 |
| A20G C31U A57C U64A G68A | ≤ 0.5 |
| C4U C24A C62U A69U | ≤ 0.5 |
| U7A C27U C29U G58A G68A | ≤ 0.5 |
| U13A C27U G50U | 0.674 |
| U8C C22G C60A | 0.609 |
| A21U A42U C66U | ≤ 0.5 |
| G6A A21C U28A C62U | ≤ 0.5 |
| G44C A70C | 0.927 |
| C31G C61G | 0.623 |

| Variant | yeast fitness |
| --- | --- |
| G9A A36G G50C U64C | 0.645 |
| C34A G67U | 0.717 |
| A21U G23C C62A | ≤ 0.5 |
| A15G G67A A69C | 0.767 |
| G6A A15U C22A | ≤ 0.5 |
| U3A A14G C31G A37U A65U | ≤ 0.5 |
| C11G G18C A21G A40U A70U | 0.509 |
| A14C G23A A45U C61U | 0.782 |
| C46A C60U | 0.83 |
| G48A C62G | 0.951 |
| U2C U19C A37G C49A | ≤ 0.5 |
| U7A C27U G52C G68C | ≤ 0.5 |
| U2A G68C | 0.671 |
| U28A U32C G39C | 0.542 |
| C4A C22U A40G A43U C46G C49G C62U | 0.527 |
| C34G A37C | 0.554 |
| C4A C24G U32C C62U A69C | ≤ 0.5 |
| A42G G68C | 0.798 |
| C34G A40C G44A A69U | ≤ 0.5 |
| G10C A37C | 0.622 |
| C4A A20G G58A A70C | 1.02 |
| G17A C60U | 0.594 |
| C5G C33U A65C G68C | ≤ 0.5 |
| U3G C24A C30U | ≤ 0.5 |

| Variant | yeast fitness |
| --- | --- |
| C5G C29A A36G A42C G44A C49U C60U | ≤ 0.5 |
| A43C G58A | 0.944 |
| G25A C29U A65G | 0.704 |
| C11G U13G A21G G63A | ≤ 0.5 |
| A42G G44C C60G | 0.606 |
| A20C A36U G39C G48A | ≤ 0.5 |
| A20G C22G G38A | 0.539 |
| U7G G10C G44C A69U | 0.617 |
| C5U G17C C30A | 0.548 |
| U16A A20C U53C | 0.599 |
| U7A C62G | 0.63 |
| C11A U19G A36G U54C U64C G67A | ≤ 0.5 |
| A45G C46U G51C G67C | ≤ 0.5 |
| U13A A15G C66U | 0.644 |
| C4U C27A G51C | 0.562 |
| G52C G63A A65G | ≤ 0.5 |
| C62G A65U | 0.75 |
| C4G C11A G17A A20G C27U A43U C49G | ≤ 0.5 |
| G12A U35G G58A G68A | ≤ 0.5 |
| U16G C31U A42U | 0.522 |
| U8A A14C C31A G41C C49A | 0.562 |
| U16C C27G G52A C60G A69U A70C | ≤ 0.5 |
| C11A A14G C24U G41C A42G C55G | ≤ 0.5 |
| C22A U32C C66U | 0.503 |

| Variant | yeast fitness |
| --- | --- |
| U3G G51A | 0.701 |
| G9A C33U U47C | ≤ 0.5 |
| A15C U53G | 0.621 |
| C27G A45C G58C | 0.644 |
| U2C G67C | 0.741 |
| C22U C31G G38A U47A | ≤ 0.5 |
| C5U C31A | 0.688 |
| U2G G25C C29U C33U A40G G52A U59C A65U | 0.581 |
| A15U C30G C61U G68A | ≤ 0.5 |
| U2G C30U U59C | ≤ 0.5 |
| A20C A45C | 0.843 |
| U7C A14G A43U C49G | ≤ 0.5 |
| C11A U28G C33A A42C | ≤ 0.5 |
| U16A C46G A57G C61A | ≤ 0.5 |
| U8G A20G | 0.544 |
| C22G C55U U59A A65C | ≤ 0.5 |
| U19G A37G A65U | 0.61 |
| A14U A45C C49U A65C | ≤ 0.5 |
| A20G A40U G52A C55A | 0.529 |
| G52A G63C | 0.652 |
| C22U C60G | 0.688 |
| U8A U19C C31A U35G A43G U47C G52C G67A | 0.575 |
| C55U G67C | 0.677 |
